We go through 1 compound from ChEMBL document CHEMBL4665652, “Discovery of novel quinoline sulphonamide derivatives as potent, selective and orally active RORγ inverse agonists” (Bioorg Med Chem Lett, 2019).

Data set [1] can be described thus: Cmax in mouse at 30 mg/kg, po. Format: ADME, organism-based. More on the design: route oral, dose 30 mg/kg. The settings on record: in vivo. The procedure, abridged: (§1)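 Mice dosed orally at 10, 30 or 100 mg/kg as a suspension in 1% methylcellulose 400cp + 0.1% Poloxamer (188). Tmax, Cmax, AUClast and oral t1/2 were taken from plasma concentration–time profiles. Ratios are the value at each dose over the value at 10 mg/kg.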

Data set [2] in a line: In vivo inverse agonist activity at RORgamma in MOG(35-55) peptide/PTX-induced mechanistic C57BL/6 mouse model assessed as anti-CD3 induced IL-22 level in serum at 100 mg/kg, po dosed for 5 days during MOG/PTX priming and followed by 45 mins prior to anti-CD3 challenge and measured after 2 hrs relative to control. Conditions: time 5 day. The class given is functional. Summed up:
(§2)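 Mice immunized with mouse MOG35-55 peptide plus pertussis toxin. After 5 days, compound given orally as a suspension in methylcellulose 400cp + 1% poloxamer, 45 min before an anti-CD3 challenge. Circulating cytokines measured 2 h later. Comparison vs vehicle by Dunnett post test.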

Data set [3] in a line: Tmax in mouse at 30 mg/kg, po. The class given is ADME, organism-based. The settings on record: in vivo. Summed up: (§3)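 Mice dosed orally with an ascending-dose series at 10, 30 and 100 mg/kg. Compound given as a suspension in 1% methylcellulose 400cp + 0.1% poloxamer. Plasma Tmax taken from the concentration profiles. The Cmax ratio is expressed relative to the 10 mg/kg dose.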

Data set [4] can be described thus: In vivo inverse agonist activity at RORgamma in MOG(35-55) peptide/PTX-induced mechanistic C57BL/6 mouse model assessed as anti-CD3 induced TNFalpha level in serum at 100 mg/kg, po dosed for 5 days during MOG/PTX priming and followed by 45 mins prior to anti-CD3 challenge and measured after 2 hrs relative to control. Format: functional. Conditions: time 5 day. Summed up:
as §2

The nature of data set [5]: In vivo inverse agonist activity at RORgamma in MOG(35-55) peptide/PTX-induced mechanistic C57BL/6 mouse model assessed as anti-CD3 induced IL-6 level in serum at 10 mg/kg, po dosed for 5 days during MOG/PTX priming and followed by 45 mins prior to anti-CD3 challenge and measured after 2 hrs relative to control. The class given is functional. Conditions: time 5 day. The procedure, abridged:
as §2

Data set [6] in a line: Half life in mouse at 30 mg/kg, po. Conditions: in vivo. Format: ADME, organism-based. The procedure, abridged: as §1
The nature of data set [7]: In vivo inverse agonist activity at RORgamma in MOG(35-55) peptide/PTX-induced mechanistic C57BL/6 mouse model assessed as anti-CD3 induced IL-22 level in serum at 30 mg/kg, po dosed for 5 days during MOG/PTX priming and followed by 45 mins prior to anti-CD3 challenge and measured after 2 hrs relative to control. The class given is functional. Conditions: time 5 day. The procedure, abridged:
as §2

The nature of data set [8]: Tmax in mouse at 100 mg/kg, po. Format: ADME, organism-based. Conditions: in vivo. Summed up: as §3
Data set [9] in a line: AUClast in mouse at 100 mg/kg, po. Format: ADME, organism-based. More on the design: time 0 - last, route oral, dose 100 mg/kg. Conditions: in vivo. Summed up:
(§4)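 Oral ascending-dose PK in mice at 100 mg/kg (ratios against 10 mg/kg), given as a suspension in 1% methylcellulose 400cp + 0.1% Poloxamer. Cmax, AUClast and t1/2 come from plasma profiles.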

The nature of data set [10]: In vivo inverse agonist activity at RORgamma in MOG(35-55) peptide/PTX-induced mechanistic C57BL/6 mouse model assessed as anti-CD3 induced IL-2 level in serum at 10 mg/kg, po dosed for 5 days during MOG/PTX priming and followed by 45 mins prior to anti-CD3 challenge and measured after 2 hrs relative to control. Format: functional. The settings on record: time 5 day. The procedure, abridged: as §2

A short description of data set [11]: In vivo inverse agonist activity at RORgamma in MOG(35-55) peptide/PTX-induced mechanistic C57BL/6 mouse model assessed as anti-CD3 induced TNFalpha level in serum at 30 mg/kg, po dosed for 5 days during MOG/PTX priming and followed by 45 mins prior to anti-CD3 challenge and measured after 2 hrs relative to control. Format: functional. The settings on record: time 5 day. The procedure, abridged: as §2

Another data set has as its target CYP2C9 (Homo sapiens, UniProt P11712). The data set is described as follows: Inhibition of CYP2C9 (unknown origin) at 1 uM relative to control. The class given is ADME.
Data set [12] deals with T1, Nuclear receptor ROR-gamma (Homo sapiens, UniProt P51449).
T1 sequence (P51449 whole entry): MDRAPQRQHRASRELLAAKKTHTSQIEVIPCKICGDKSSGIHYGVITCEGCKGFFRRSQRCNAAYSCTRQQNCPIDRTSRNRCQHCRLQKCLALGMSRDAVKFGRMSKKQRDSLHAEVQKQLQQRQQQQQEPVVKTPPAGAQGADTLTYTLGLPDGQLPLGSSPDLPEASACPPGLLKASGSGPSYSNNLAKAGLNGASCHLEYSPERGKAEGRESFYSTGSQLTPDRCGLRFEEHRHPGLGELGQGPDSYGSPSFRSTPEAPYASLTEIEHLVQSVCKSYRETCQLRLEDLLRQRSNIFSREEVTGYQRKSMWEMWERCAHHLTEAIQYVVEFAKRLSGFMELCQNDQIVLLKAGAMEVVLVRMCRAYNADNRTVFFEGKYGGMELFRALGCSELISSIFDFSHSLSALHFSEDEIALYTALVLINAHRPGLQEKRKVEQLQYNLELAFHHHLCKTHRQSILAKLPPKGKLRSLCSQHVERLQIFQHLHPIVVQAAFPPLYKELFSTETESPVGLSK
Briefly: Inverse agonist activity at RORgamma in human CD4+ T cells assessed as inhibition of IL17A secretion after 72 hrs by ELISA. The class given is cell-based, CD4+ve Th.

A short description of data set [13]: AUClast in mouse at 10 mg/kg, po. The settings on record: in vivo. Format: ADME, organism-based. Set-up: route oral, time 0 - last, dose 10 mg/kg. The procedure, abridged:
as §1

The nature of data set [14]: In vivo inverse agonist activity at RORgamma in MOG(35-55) peptide/PTX-induced mechanistic C57BL/6 mouse model assessed as anti-CD3 induced TNFalpha level in serum at 10 mg/kg, po dosed for 5 days during MOG/PTX priming and followed by 45 mins prior to anti-CD3 challenge and measured after 2 hrs relative to control. Format: functional. Conditions: time 5 day. Summed up:
as §2

Data set [15] in a line: In vivo inverse agonist activity at RORgamma in MOG(35-55) peptide/PTX-induced mechanistic C57BL/6 mouse model assessed as anti-CD3 induced IL-2 level in serum at 100 mg/kg, po dosed for 5 days during MOG/PTX priming and followed by 45 mins prior to anti-CD3 challenge and measured after 2 hrs relative to control. The settings on record: time 5 day. The class given is functional. Summed up:
as §2

Another data set relates to Mus musculus. Briefly: In vivo inverse agonist activity at RORgamma in po dosed MOG(35-55) peptide/PTX-induced mechanistic C57BL/6 mouse model assessed as anti-CD3 induced IL-17F level in serum dosed for 5 days during MOG/PTX priming and followed by 45 mins prior to anti-CD3 challenge and measured after 2 hrs relative to control. Conditions: dose mg/kg 10-100, time 5.0 day. Format: functional, organism-based. The procedure, abridged:
as §2

The nature of data set [16]: In vivo inverse agonist activity at RORgamma in MOG(35-55) peptide/PTX-induced mechanistic C57BL/6 mouse model assessed as anti-CD3 induced IL-10 level in serum at 100 mg/kg, po dosed for 5 days during MOG/PTX priming and followed by 45 mins prior to anti-CD3 challenge and measured after 2 hrs (reference value: -11%). Format: functional. The settings on record: time 5 day. Summed up:
as §2

The nature of data set [17]: Oral bioavailability in mouse at 10 mg/kg. Format: ADME, organism-based. The settings on record: in vivo. The procedure, abridged: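 Mouse PK with iv 1 mg/kg and po 10 mg/kg, oral dose as a suspension in 1% methylcellulose 400cp + 0.1% Poloxamer 188. Plasma clearance (total and unbound), iv t1/2 and oral bioavailability F were derived from the iv and po profiles.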

The nature of data set [18]: Ratio of Cmax in mouse at 100 mg/kg, po to Cmax in mouse at 10 mg/kg, po. The settings on record: in vivo. The class given is ADME, organism-based. Summed up: as §4

Structures are written as SMILES.

CYP2C9, sequence (P11712 whole entry): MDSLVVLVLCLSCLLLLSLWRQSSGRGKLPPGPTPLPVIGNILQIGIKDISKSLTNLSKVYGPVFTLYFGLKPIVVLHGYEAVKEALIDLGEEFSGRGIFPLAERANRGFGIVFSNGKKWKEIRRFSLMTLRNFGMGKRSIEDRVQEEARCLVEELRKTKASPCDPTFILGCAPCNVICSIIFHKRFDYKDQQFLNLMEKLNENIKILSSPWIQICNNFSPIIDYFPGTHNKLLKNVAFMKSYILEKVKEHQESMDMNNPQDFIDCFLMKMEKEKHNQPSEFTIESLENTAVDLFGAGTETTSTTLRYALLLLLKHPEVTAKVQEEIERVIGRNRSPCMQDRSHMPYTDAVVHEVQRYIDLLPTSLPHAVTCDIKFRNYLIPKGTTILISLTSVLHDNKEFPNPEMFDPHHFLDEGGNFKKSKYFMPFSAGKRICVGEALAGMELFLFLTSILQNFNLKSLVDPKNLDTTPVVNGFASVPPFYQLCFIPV

As to `CNC(=O)[C@@H]1CCCN1S(=O)(=O)c1ccc(Cl)c(COc2cccc3c(-c4cncn4C)cc(C(C)C)nc23)c1Cl`, in data set [1], the peak level (Cmax) was 11800 ng/mL. The Activity was -45% in [2]; -32% in data set [4]; -29% in data set [5]; -46% in data set [7]; -39% in [10]; -27% in data set [11]. In addition, the Activity in data set [14] was -22%; in data set [15], -46%; in the data set on Mus musculus it was “Dose-dependent effect”; in data set [16], 807%. In addition, the Tmax worked out at 0.25 h in [3] and 3 h in [8]. This compound also had a half-life in data set [6] of 1 h. The AUC(0-t) was 270 µg·h/mL in data set [9] and 3.9 µg·h/mL in data set [13]. This compound had an inhibition at 1 µM at CYP2C9 of 100%. In addition, in data set [12], the EC50 amounted to 0.15 µM. In addition, the bioavailability in [17] was 64%. The Ratio in [18] was 8.3.
